# Laboratory results published in ChEMBL document CHEMBL4373711, “Development of 3,5-Dinitrophenyl-Containing 1,2,4-Triazoles and Their Trifluoromethyl Analogues as Highly Efficient Antitubercular Agents Inhibiting Decaprenylphosphoryl-β-d-ribofuranose 2'-Oxidase” (J Med Chem, 2019).
# Active and inactive are the calls of the source. No cut-off for these calls is given here.
# What was measured:
# [1] = tested on: Candida albicans; assay: Antifungal activity against Candida albicans ATCC 24433 CCM 8320 at highest concentration measured after 24 to 48 hrs by alamar blue dye based broth microdilution assay; assay type: functional, organism-based
# [2] = tested on: Mycobacterium tuberculosis; assay: Antimycobacterial activity against Mycobacterium tuberculosis H37Rv CNCTC My 331/88 after 14 days; assay type: functional; details: H37Rv CNCTC My 331/88, 336 h
# Method in brief: (§1)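 M. tuberculosis strains (H37Rv and clinical MDR/XDR isolates) tested by microdilution in Šula's semisynthetic medium. Compounds were dissolved in DMSO and tested at 32 to 0.03 µM in twofold steps. Inoculum was a 1.0 McFarland suspension diluted 10-3. Plates were incubated at 37 °C and read at 14 and 21 days.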
# [3] = tested on: Mycobacterium avium; assay: Antimycobacterial activity against Mycobacterium avium CNCTC My 330/88 after 14 days; assay type: functional; details: CNCTC My 330/88, 336 h
# Method in brief: (§2)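 M. avium was tested by microdilution in Šula's semisynthetic medium, with compounds dissolved in DMSO and serially diluted from 1000 down to 1. Inoculum was a 1.0 McFarland suspension diluted 10-5. Plates were incubated at 37 °C and read at 14 and 21 days. […] Isoniazid and rifampicin served as standards.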
# [4] = tested on: Staphylococcus aureus; assay: Antibacterial activity against Staphylococcus aureus subsp. aureus ATCC 29213 CCM 4223 at highest concentration measured after 24 to 48 hrs by alamar blue dye based broth microdilution assay; assay type: functional, organism-based
# [5] = tested on: Staphylococcus epidermidis; assay: Antibacterial activity against Staphylococcus epidermidis at highest concentration measured after 24 to 48 hrs by alamar blue dye based broth microdilution assay; assay type: functional, organism-based
# [6] = tested on: Lichtheimia corymbifera; assay: Antifungal activity against Lichtheimia corymbifera CCM 8077 at highest concentration measured after 24 to 48 hrs by alamar blue dye based broth microdilution assay; assay type: functional, organism-based
# [7] = tested on: Escherichia coli; assay: Antibacterial activity against Escherichia coli ATCC 25922 CCM 3954 at highest concentration measured after 24 to 48 hrs by alamar blue dye based broth microdilution assay; assay type: functional, organism-based
# [8] = tested on: Candida parapsilosis; assay: Antifungal activity against Candida parapsilosis ATCC 22019 CCM 8260 at highest concentration measured after 24 to 48 hrs by alamar blue dye based broth microdilution assay; assay type: functional, organism-based
# [9] = tested on: A-431; assay: Cytotoxicity against human A431 cells assessed as reduction in cell viability after 48 hrs by CellTiter 96 aqueous one solution assay; assay type: cell-based; details: A-431, 48 h
# [10] = tested on: Aspergillus flavus; assay: Antifungal activity against Aspergillus flavus CCM 8363 at highest concentration measured after 24 to 48 hrs by alamar blue dye based broth microdilution assay; assay type: functional, organism-based
# [11] = tested on: Mycobacterium kansasii; assay: Antimycobacterial activity against Mycobacterium kansasii 6509/96 after 21 days; assay type: functional; details: 6509/96, 504 h
# Method in brief: (§3)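 Microdilution in Šula's semisynthetic medium; compounds in DMSO at 32–0.03 µM. Inoculum from 1.0 McFarland suspension diluted 10-4. […] Isoniazid and rifampicin as reference drugs.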
# [12] = tested on: Mycobacterium kansasii; assay: Antimycobacterial activity against Mycobacterium kansasii CNCTC My 235/80 after 7 days; assay type: functional; details: CNCTC My 235/80, 168 h; method in brief: as §3
# [13] = tested on: Staphylococcus aureus; assay: Antibacterial activity against methicillin-resistant Staphylococcus aureus subsp. aureus ATCC 43300 CCM 4750 at highest concentration measured after 24 to 48 hrs by alamar blue dye based broth microdilution assay; assay type: functional, organism-based
# [14] = tested on: Pseudomonas aeruginosa; assay: Antibacterial activity against Pseudomonas aeruginosa ATCC 27853 CCM 3955 at highest concentration measured after 24 to 48 hrs by alamar blue dye based broth microdilution assay; assay type: functional, organism-based
# [15] = tested on: Pichia kudriavzevii; assay: Antifungal activity against Candida krusei ATCC 6258 CCM8271 at highest concentration measured after 24 to 48 hrs by alamar blue dye based broth microdilution assay; assay type: functional, organism-based
# [16] = tested on: Mycobacterium tuberculosis; assay: Antimycobacterial activity against XDR Mycobacterium tuberculosis Praha 131 after 14 days; assay type: functional; details: Praha 131, 336 h; method in brief: as §1
# [17] = tested on: Mycobacterium kansasii; assay: Antimycobacterial activity against Mycobacterium kansasii 6509/96 after 7 days; assay type: functional; details: 6509/96, 168 h; method in brief: as §3
# [18] = Cytotoxicity against human HepG2 cells assessed as cell viability at 30 uM after 48 hrs by CellTiter 96 aqueous one solution assay relative to control; assay type: cell-based; details: read-out: Activity
# Method in brief: (§4)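 HepG2 (DMEM, 10% FBS, 1 mM pyruvate) or A431 (DMEM, 10% FBS) seeded 10,000 cells/well, 24 h at 37 °C, 5% CO2, then 30 µM compound for 48 h. MTS reagent 60 min, absorbance 490 nm, background subtracted; 0.1% DMSO vehicle = 100%, 10% SDS = 0% viability.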
# [19] = tested on: Klebsiella pneumoniae; assay: Antibacterial activity against Klebsiella pneumoniae at highest concentration measured after 24 to 48 hrs by alamar blue dye based broth microdilution assay; assay type: functional, organism-based
# [20] = tested on: Enterococcus faecalis; assay: Antibacterial activity against Enterococcus faecalis ATCC 29212 CCM 4224 at highest concentration measured after 24 to 48 hrs by alamar blue dye based broth microdilution assay; assay type: functional, organism-based
# [21] = tested on: Mycobacterium tuberculosis; assay: Antimycobacterial activity against Mycobacterium tuberculosis H37Rv CNCTC My 331/88 after 21 days; assay type: functional; details: H37Rv CNCTC My 331/88, 504 h; method in brief: as §1
# [22] = tested on: Aspergillus fumigatus; assay: Antifungal activity against Aspergillus fumigatus ATCC 204305 at highest concentration measured after 24 to 48 hrs by alamar blue dye based broth microdilution assay; assay type: functional, organism-based
# [23] = tested on: HepG2; assay: Cytotoxicity against human HepG2 cells assessed as reduction in cell viability after 48 hrs by CellTiter 96 aqueous one solution assay; assay type: cell-based; details: HepG2, 48 h
# [24] = tested on: Trichophyton interdigitale; assay: Antifungal activity against Trichophyton interdigitale ATCC 9533 CCM 8377 at highest concentration measured after 72 to 120 hrs by alamar blue dye based broth microdilution assay; assay type: functional
# [25] = tested on: Serratia marcescens; assay: Antibacterial activity against Serratia marcescens at highest concentration measured after 24 to 48 hrs by alamar blue dye based broth microdilution assay; assay type: functional, organism-based
# [26] = tested on: Mycobacterium kansasii; assay: Antimycobacterial activity against Mycobacterium kansasii 6509/96 after 14 days; assay type: functional; details: 6509/96, 336 h; method in brief: as §3
# [27] = Cytotoxicity against human A431 cells assessed as cell viability at 30 uM after 48 hrs by CellTiter 96 aqueous one solution assay relative to control; assay type: cell-based, A-431; details: read-out: Activity; method in brief: as §4
# [28] = tested on: Mycobacterium avium; assay: Antimycobacterial activity against Mycobacterium avium CNCTC My 330/88 after 21 days; assay type: functional; details: CNCTC My 330/88, 504 h; method in brief: as §2
# [29] = tested on: Mycobacterium tuberculosis; assay: Antimycobacterial activity against XDR Mycobacterium tuberculosis Praha 131 after 21 days; assay type: functional; details: Praha 131, 504 h; method in brief: as §1
# [30] = tested on: Candida tropicalis; assay: Antifungal activity against Candida tropicalis ATCC 750 CCM 8264 at highest concentration measured after 24 to 48 hrs by alamar blue dye based broth microdilution assay; assay type: functional, organism-based
# [31] = tested on: Mycobacterium kansasii; assay: Antimycobacterial activity against Mycobacterium kansasii CNCTC My 235/80 after 21 days; assay type: functional; details: CNCTC My 235/80, 504 h; method in brief: as §3
# [32] = tested on: Mycobacterium kansasii; assay: Antimycobacterial activity against Mycobacterium kansasii CNCTC My 235/80 after 14 days; assay type: functional; details: CNCTC My 235/80, 336 h; method in brief: as §3
Compound,Activity [1],MIC99 [2],MIC99 [3],Activity [4],Activity [5],Activity [6],Activity [7],Activity [8],IC50 [9],Activity [10],MIC99 [11],MIC99 [12],Activity [13],Activity [14],Activity [15],MIC99 [16],MIC99 [17],"viability at 48 h, 30 µM [18]",Activity [19],Activity [20],also measured
O=[N+]([O-])c1cc(-c2nnc(SCc3ccc(Br)cc3)n2Cc2ccccc2)cc([N+](=O)[O-])c1,inactive,0.125 µM,62 µM,inactive,inactive,inactive,inactive,inactive,> 30 µM,inactive,0.25 µM,0.125 µM,inactive,inactive,inactive,0.125 µM,0.125 µM,104%,inactive,inactive,"MIC99 [21]: 0.25 µM; Activity [22]: inactive; IC50 [23]: > 30 µM; Activity [24]: inactive; Activity [25]: inactive; MIC99 [26]: 0.125 µM; viability at 48 h, 30 µM [27]: 110%; MIC99 [28]: 62 µM; MIC99 [29]: 0.25 µM; Activity [30]: inactive; MIC99 [31]: 0.25 µM; MIC99 [32]: 0.25 µM"
CCCSc1nnc(-c2cc([N+](=O)[O-])cc([N+](=O)[O-])c2)n1Cc1ccccc1,inactive,0.06 µM,250 µM,inactive,inactive,inactive,inactive,inactive,> 30 µM,inactive,0.5 µM,0.125 µM,inactive,inactive,inactive,0.125 µM,0.25 µM,90%,inactive,inactive,"MIC99 [21]: 0.125 µM; Activity [22]: inactive; IC50 [23]: > 30 µM; Activity [24]: inactive; Activity [25]: inactive; MIC99 [26]: 0.25 µM; viability at 48 h, 30 µM [27]: 123%; MIC99 [28]: 250 µM; MIC99 [29]: 0.125 µM; Activity [30]: inactive; MIC99 [31]: 0.25 µM; MIC99 [32]: 0.25 µM"
CCn1c(SCc2ccccc2)nnc1-c1cc([N+](=O)[O-])cc([N+](=O)[O-])c1,inactive,0.03 µM,250 µM,inactive,inactive,inactive,inactive,inactive,> 30 µM,inactive,0.03 µM,0.03 µM,inactive,inactive,inactive,0.03 µM,0.03 µM,156%,inactive,inactive,"MIC99 [21]: 0.03 µM; Activity [22]: inactive; IC50 [23]: > 30 µM; Activity [24]: inactive; Activity [25]: inactive; MIC99 [26]: 0.03 µM; viability at 48 h, 30 µM [27]: 90%; MIC99 [28]: 250 µM; MIC99 [29]: 0.03 µM; Activity [30]: inactive; MIC99 [31]: 0.03 µM; MIC99 [32]: 0.03 µM"
Cn1c(SCc2ccc(Cl)c(Cl)c2)nnc1-c1cc([N+](=O)[O-])cc([N+](=O)[O-])c1,inactive,0.06 µM,> 500 µM,inactive,inactive,inactive,inactive,inactive,> 30 µM,inactive,0.125 µM,0.125 µM,inactive,inactive,inactive,0.06 µM,0.06 µM,110%,inactive,inactive,"MIC99 [21]: 0.06 µM; Activity [22]: inactive; IC50 [23]: > 30 µM; Activity [24]: inactive; Activity [25]: inactive; MIC99 [26]: 0.125 µM; viability at 48 h, 30 µM [27]: 92%; MIC99 [28]: > 500 µM; MIC99 [29]: 0.06 µM; Activity [30]: inactive; MIC99 [31]: 0.5 µM; MIC99 [32]: 0.25 µM"
O=[N+]([O-])c1cc(CSc2nnc(-c3ccccc3)n2Cc2ccccc2)cc([N+](=O)[O-])c1,inactive,4 µM,> 1000 µM,inactive,inactive,inactive,inactive,inactive,> 30 µM,inactive,8 µM,2 µM,inactive,inactive,inactive,2 µM,2 µM,107%,inactive,inactive,"MIC99 [21]: 4 µM; Activity [22]: inactive; IC50 [23]: > 30 µM; Activity [24]: inactive; Activity [25]: inactive; MIC99 [26]: 8 µM; viability at 48 h, 30 µM [27]: 69%; MIC99 [28]: > 1000 µM; MIC99 [29]: 4 µM; Activity [30]: inactive; MIC99 [31]: 8 µM; MIC99 [32]: 4 µM"
CCCCCCCCSc1nnc(-c2cc([N+](=O)[O-])cc([N+](=O)[O-])c2)n1Cc1ccccc1,inactive,0.06 µM,250 µM,inactive,inactive,inactive,inactive,inactive,> 30 µM,inactive,0.125 µM,0.06 µM,inactive,inactive,inactive,0.125 µM,0.06 µM,99%,inactive,inactive,"MIC99 [21]: 0.125 µM; Activity [22]: inactive; IC50 [23]: > 30 µM; Activity [24]: inactive; Activity [25]: inactive; MIC99 [26]: 0.06 µM; viability at 48 h, 30 µM [27]: 131%; MIC99 [28]: 250 µM; MIC99 [29]: 0.25 µM; Activity [30]: inactive; MIC99 [31]: 0.125 µM; MIC99 [32]: 0.06 µM"
